Measurements from article PMC3712647 (European journal of medicinal chemistry, 2013).
Like-named read-outs stand apart in the source and are kept apart here.

Assays:
[1] = test system: Breast; assay: cells; format: cell-based; details: Homo sapiens, 48 h, read-out: TGI Breast
[2] = test system: full NCI 60 cell panel; assay: NCI 60 five-concentration screen, panel mean; format: cell-based; details: Homo sapiens, 48 h; for IC (TGI): read-out: TGI MG-MID; for GI50: read-out: GI50 MG-MID; for CC50: read-out: LC50 MG-MID
[3] = test system: Nox4 in B1647 cells; assay: Intracellular ROS level; format: cell-based, human; details: 30 min treatment at 5 or 10 µM
How it was run: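 Human AML B1647 cells grown in IMDM with 5% human serum (37 °C, 5% CO₂) were treated 30 min with test compound in DMSO. Cells (1 × 10⁶/mL) were washed twice in PBS and loaded with 5 µM DCFH-DA for 20 min at 37 °C. Oxidized DCF fluorescence was read in a multiwell plate reader.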

[4] = test system: Nox4; assay: Nox4 expression by Western blotting in B1647 cells; format: cell-based, human; details: 24 h treatment; 10 µM
How it was run: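 B1647 cells were treated 24 h, then lysed 15 min on ice (1% Igepal, 150 mM NaCl, 50 mM Tris–HCl, 5 mM EDTA, protease inhibitors, orthovanadate, pH 8.0). 40 µg protein/lane ran on 10% SDS-PAGE and was transferred to nitrocellulose (100 V, 90 min). Blots were blocked in 5% milk in TBS/Tween, probed overnight at 4 °C with anti-Nox4 and anti-β-tubulin, then HRP secondaries, with luminol detection.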

[5] = test system: Leukemia; assay: cells; format: cell-based; details: Homo sapiens, 48 h, read-out: TGI Leukemia
[6] = test system: Nox4 in B1647 cells; assay: Intracellular ROS after Nox2 silencing in B1647 cells; format: cell-based, human; details: siRNA against Nox2, 50 nM
[7] = test system: Melanoma; assay: NCI 60 five-concentration screen, melanoma subpanel; format: cell-based; details: Homo sapiens, 48 h, read-out: TGI Melanoma
[8] = test system: Ovarian; assay: cells; format: cell-based; details: Homo sapiens, 48 h, read-out: TGI Ovarian
[9] = test system: Renal; assay: NCI 60 five-concentration screen, renal subpanel; format: cell-based; details: Homo sapiens, 48 h, read-out: TGI Renal
[10] = test system: CNS; assay: cells; format: cell-based; details: Homo sapiens, 48 h, read-out: TGI CNS
[11] = test system: Colon; assay: NCI 60 five-concentration screen, colon subpanel; format: cell-based; details: Homo sapiens, 48 h, read-out: TGI Colon
[12] = test system: NSCLC; assay: NCI 60 five-concentration screen, NSCLC subpanel; format: cell-based; details: Homo sapiens, 48 h, read-out: TGI NSCLC
[13] = test system: Prostate; assay: cells; format: cell-based; details: Homo sapiens, 48 h, read-out: TGI Prostate
[14] = test system: cells; assay: Cell cycle effect; format: cell-based; details: data not presented
[15] = test system: full NCI 60 cell panel; assay: NCI 60 Cell One-Dose Screen; format: cell-based

| Compound | IC (TGI) [1] [µM] | IC (TGI) [2] [µM] | IC (TGI) [5] [µM] | GI50 [2] [µM] | IC (TGI) [7] [µM] | IC (TGI) [9] [µM] | CC50 [2] [µM] | IC (TGI) [10] [µM] | IC (TGI) [11] [µM] | also measured |
| --- | --- | --- | --- | --- | --- | --- | --- | --- | --- | --- |
| COc1ccc(OC)c2c1NC(=O)/C2=C\c1cc(OC)c(OC)c(OC)c1 [Compound 3] | 19 | 19.5 |  |  |  |  |  |  |  |  |
| COc1cc(/C=C2\C(=O)Nc3ccc(Br)cc32)cc(OC)c1OC [Compound 5] |  | 67.6 | 49 | 7.9 | 76 |  |  |  |  | ROS generation [3]: partially inhibited; Nox4 expression [4]: downregulate Nox4 expression; ROS production in Nox2 silenced cells vs scrambled cells [6]: inhibited ROS production to the same extent |
| COc1cc(/C=C2\C(=O)Nc3ccc(N(C)C)cc32)cc(OC)c1OC [Compound 6] |  | 32.4 | 9.3 | 2.8 |  | 49 | 89.1 |  |  | IC (TGI) [8]: 32.4 µM |
| COc1cc(/C=C2/C(=O)Nc3cc(C)c(O)cc32)cc(OC)c1OC [Compound 7] |  | 20.9 | 8.7 | 4.3 |  |  | 69.2 |  |  | ROS generation [3]: partially inhibited; Nox4 expression [4]: downregulate Nox4 expression; ROS production in Nox2 silenced cells vs scrambled cells [6]: inhibited ROS production to the same extent |
| COc1cc(/C=C2\C(=O)Nc3cc(Cl)ccc32)cc(OC)c1OC [Compound 8] | 4.1 | 5.4 | 3.6 | 1.3 | 6.8 | 4.9 | 24 | 5 | 5.4 | IC (TGI) [8]: 5.4 µM; IC (TGI) [12]: 8.3 µM; IC (TGI) [13]: 5.4 µM; proportion of cells in G2/M [14]: increased proportion of cells in G2/M |
| COc1cc(/C=C2\C(=O)Nc3cc(OC(F)(F)F)ccc32)cc(OC)c1OC [Compound 9] | 8.7 | 12.3 |  | 2.7 |  |  |  | 7.4 |  |  |
| COc1cc(/C=C2/C(=O)N(C)c3ccc(O)cc32)cc(OC)c1OC [Compound 10] |  | 17.4 | 8.3 | 4.4 |  |  |  | 17.4 |  | IC (TGI) [13]: 6.3 µM |
| COc1ccc2c(c1)/C(=C\c1cc(OC)c(OC)c(OC)c1)C(=O)N2C [Compound 11] | 21.9 | 21.9 | 7.6 |  | 21.9 | 24 | 89.1 |  |  |  |
| COc1cc(/C=C2\C(=O)N(C)c3ccc(Cl)cc32)cc(OC)c1OC [Compound 12] |  | 21.4 |  | 4.5 | 21.4 | 24 |  |  |  |  |
| COc1cc(/C=C2\C(=O)N(Cc3ccc(Cl)cc3)c3ccccc32)cc(OC)c1OC [Compound 13] |  | 10.7 | 4.9 | 2.6 | 8.9 | 10.7 | 41.7 |  | 5.9 | IC (TGI) [13]: 7.6 µM |
| COc1ccc(CN2C(=O)/C(=C\c3cc(OC)c(OC)c(OC)c3)c3ccccc32)cc1 [Compound 14] |  | 9.3 |  | 2.1 | 4.5 | 9.1 | 35.5 |  | 3.6 | IC (TGI) [12]: 9.3 µM |
| COc1ccc(CN2C(=O)/C(=C/c3cc(OC)c(OC)c(OC)c3)c3cc(OC)ccc32)cc1 [Compound 15] |  | 8.9 |  |  | 5.7 | 8.9 | 34.7 | 7.4 | 3.8 | IC (TGI) [8]: 8.9 µM |
| COc1ccc2c(c1)C(=Nc1cc(OC)c(OC)c(OC)c1)C(=O)N2 [Compound 18] |  |  |  |  |  |  |  |  |  | cytotoxic activity in the preliminary one-dose test [15]: lack of cytotoxic activity |
| COc1cc(/N=C2\C(=O)N(Cc3ccccc3)c3ccccc32)cc(OC)c1OC [Compound 19] |  |  |  |  |  |  |  |  |  | growth inhibition in the one-dose screen ([15]; RXF 393, CCRF-CEM, RPMI-8226 and HOP-92 cells, 10^−5 M, data not shown): growth inhibition; cytotoxic activity in the preliminary one-dose test ([15]; single concentration 10^−5 M, 48 h incubation): lack of cytotoxic activity |
| CC[C@]1(O)C[C@H]2CN(CCc3c([nH]c4ccccc34)[C@@](C(=O)OC)(c3cc4c(cc3OC)N(C=O)[C@H]3[C@@](O)(C(=O)OC)[C@H](OC(C)=O)[C@]5(CC)C=CCN6CC[C@]43[C@@H]65)C2)C1 [Vincristine, reference compound] | 7.9 | 10 | 15.8 |  | 7.9 | 19.9 |  | 6.3 | 4 | IC (TGI) [8]: 19.9 µM; IC (TGI) [12]: 15.8 µM; IC (TGI) [13]: 6.3 µM |
